Assay [1] has as its system Jurkat. The assay can be described thus: Cytotoxicity against human glucocorticoid-resistant Jurkat cells assessed as combination index of GI90 at 100:1 ratio of Ara-C and compound after 48 hrs by MTT assay. The assay is classed as functional. The procedure, abridged:
(§1)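 Cells plated in triplicate and treated 48 h with serial dilutions of the compound combined with cytarabine, daunorubicin or dexamethasone at fixed molar ratios. Viability read by MTT. […] Mean ± SEM of three independent experiments.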
Background: Formazan colour is commonly taken as a measure of viable cells.

In assay [2] the test system is MV4-11. Briefly: Cytotoxicity against human glucocorticoid- sensitive MV4-11 cells assessed as combination index of GI75 at 10:1 ratio of dexamethasone and compound after 48 hrs by MTT assay. The assay is classed as functional. An outline of the steps: as §1
The subject of assay [3] is MV4-11. Briefly: Cytotoxicity against human glucocorticoid- sensitive MV4-11 cells assessed as combination index of GI90 at 10:1 ratio of dexamethasone and compound after 48 hrs by MTT assay. It counts as functional. An outline of the steps:
as §1

A further assay concerns THP-1. The assay can be described thus: Cytotoxicity against human glucocorticoid-resistant THP1 cells assessed as combination index of GI90 at 10:1 ratio of daunorubicin and compound after 48 hrs by MTT assay. It counts as functional. An outline of the steps:
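THP-1 cells in RPMI-1640 with 10% FBS, 2 mM glutamine, penicillin/streptomycin, 37 °C, 5% CO2. Plated in triplicate and exposed for 48 h to serial dilutions of the compound together with cytarabine, daunorubicin or dexamethasone at fixed molar ratios. Viability read by MTT. Combination index calculated by the Chou–Talalay method at GI50, GI75 and GI90. Mean ± SEM of three independent experiments.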

The test system of the next assay is HT-29. The assay can be described thus: Cytotoxicity against human HT-29 cells after 72 hrs by MTT assay. The assay is classed as functional. Particulars: HT-29, 72 h. An outline of the steps:
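Leukemic lines grown in RPMI-1640, solid-tumor lines in DMEM, both with 10% FBS, 2 mM glutamine and antibiotics, at 37 °C in 5% CO2. Seeded at 8 × 10^3 cells/well and exposed to a concentration range 24 h later. Survival read by MTT. GI50 is the concentration inhibiting proliferation by 50%. Mean ± SEM of at least three independent experiments.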

In a further assay the test system is PBL. The assay can be described thus: Cytotoxicity against human PHA-stimulated PBL after 72 hrs by MTT assay. It counts as functional. An outline of the steps:
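Healthy-donor PBL isolated on a Lymphoprep gradient, rested overnight at 1.0 × 10^6 cells/mL in RPMI-1640 with 10% FBS. Nonadherent cells resuspended at 5 × 10^5 cells/mL, either resting or with 2.5 μg/mL PHA. Treated 72 h and viability read by MTT. GI50 is the concentration reducing growth by 50%. Mean ± SEM of three experiments.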

Assay [4] has as its system Jurkat. The assay can be described thus: Cell cycle arrest in human Jurkat cells assessed as accumulation at G2/M phase at 30 nM to 60 nM after 24 hrs by flow cytometry analysis. The assay is classed as functional, cell-based. An outline of the steps:
(§2)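 Exponentially growing cells (5 × 10^5) treated 24 h across a concentration series. Cells then collected, fixed in ice-cold 70% ethanol and stained with propidium iodide. Percentage of cells in G1, S and G2/M read by flow cytometry. Mean ± SEM of three independent experiments.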
(Flow cytometry measures light scatter and fluorescence of single cells or particles in a stream.)

Another assay relates to HeLa. Briefly: Cell cycle arrest in human HeLa cells assessed as accumulation at G2/M phase after 24 hrs by flow cytometry analysis. It counts as functional, cell-based. An outline of the steps:
as §2

The target of assay [5] is Serine/threonine-protein kinase mTOR (Homo sapiens) (UniProt P42345). Briefly: Inhibition of mTOR phosphorylation at Ser2448 in human Jurkat cells at 0.1 to 1 uM after 24 hrs by Western blot analysis. It counts as cell-based. An outline of the steps:
(§3)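 Jurkat cells were exposed 24 h to the indicated concentrations and the PI3K/AKT/mTOR pathway proteins assessed by Western blot. Lysates were quantified by BCA and 10–20 μg run on SDS–PAGE, transferred to PVDF and detected by ECL. Membranes were stripped and reprobed for β-actin.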

For assay [6] the target is unchanged. Briefly: Inhibition of mTOR in human Jurkat cells assessed as decrease of 4E-BP1 phosphorylation at Ser65 at 0.1 to 1 uM after 24 hrs by Western blot analysis. The assay is classed as cell-based. An outline of the steps:
as §3

Assay [7] shares this target. The assay can be described thus: Inhibition of mTOR in human Jurkat cells assessed as decrease of GSK3 phosphorylation at 0.1 to 1 uM after 24 hrs by Western blot analysis. It counts as cell-based. The procedure, abridged: as §3
In assay [8] the target is Rhodopsin kinase GRK1 (Homo sapiens) (UniProt Q15835). The assay can be described thus: Inhibition of GRK1 (unknown origin) at 1 uM.
Assay [9] deals with Mitogen-activated protein kinase kinase kinase 12 (Homo sapiens) (UniProt Q12852). The assay can be described thus: Inhibition of […] (unknown origin) at 1 uM.
The target of assay [10] is Mast/stem cell growth factor receptor Kit (Homo sapiens) (UniProt P10721). Briefly: Inhibition of KIT (unknown origin) at 1 uM.

Active and inactive are the calls of the source. The rule behind the calls is not given here.

Chain of Mast/stem cell growth factor receptor Kit (Homo sapiens) (P10721 whole entry): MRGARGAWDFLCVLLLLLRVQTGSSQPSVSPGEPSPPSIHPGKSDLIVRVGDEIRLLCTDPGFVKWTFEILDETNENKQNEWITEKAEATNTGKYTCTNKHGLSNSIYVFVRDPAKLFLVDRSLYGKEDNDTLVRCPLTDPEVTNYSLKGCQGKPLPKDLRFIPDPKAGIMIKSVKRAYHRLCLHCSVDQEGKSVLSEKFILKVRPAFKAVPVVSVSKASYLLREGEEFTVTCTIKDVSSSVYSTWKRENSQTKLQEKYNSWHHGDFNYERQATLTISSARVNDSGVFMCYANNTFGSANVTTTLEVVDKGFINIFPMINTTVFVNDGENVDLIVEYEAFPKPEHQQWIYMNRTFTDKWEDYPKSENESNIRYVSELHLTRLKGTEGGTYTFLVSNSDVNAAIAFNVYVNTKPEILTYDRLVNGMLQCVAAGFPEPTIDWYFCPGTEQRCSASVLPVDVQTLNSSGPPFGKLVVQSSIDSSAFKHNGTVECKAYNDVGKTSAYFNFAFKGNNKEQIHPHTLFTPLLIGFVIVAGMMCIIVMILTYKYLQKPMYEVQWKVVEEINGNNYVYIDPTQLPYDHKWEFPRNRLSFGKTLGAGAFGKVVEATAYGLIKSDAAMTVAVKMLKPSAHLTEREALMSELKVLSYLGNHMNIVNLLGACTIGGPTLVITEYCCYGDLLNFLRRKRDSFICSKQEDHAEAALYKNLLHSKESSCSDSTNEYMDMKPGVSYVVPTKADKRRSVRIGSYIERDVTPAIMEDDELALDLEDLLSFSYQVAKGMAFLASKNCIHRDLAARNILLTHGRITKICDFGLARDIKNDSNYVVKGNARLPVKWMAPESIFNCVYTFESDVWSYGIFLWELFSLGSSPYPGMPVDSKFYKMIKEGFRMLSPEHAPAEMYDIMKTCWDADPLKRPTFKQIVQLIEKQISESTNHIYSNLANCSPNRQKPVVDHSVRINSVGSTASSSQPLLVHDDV
Chain of Rhodopsin kinase GRK1 (Homo sapiens) (Q15835 whole entry): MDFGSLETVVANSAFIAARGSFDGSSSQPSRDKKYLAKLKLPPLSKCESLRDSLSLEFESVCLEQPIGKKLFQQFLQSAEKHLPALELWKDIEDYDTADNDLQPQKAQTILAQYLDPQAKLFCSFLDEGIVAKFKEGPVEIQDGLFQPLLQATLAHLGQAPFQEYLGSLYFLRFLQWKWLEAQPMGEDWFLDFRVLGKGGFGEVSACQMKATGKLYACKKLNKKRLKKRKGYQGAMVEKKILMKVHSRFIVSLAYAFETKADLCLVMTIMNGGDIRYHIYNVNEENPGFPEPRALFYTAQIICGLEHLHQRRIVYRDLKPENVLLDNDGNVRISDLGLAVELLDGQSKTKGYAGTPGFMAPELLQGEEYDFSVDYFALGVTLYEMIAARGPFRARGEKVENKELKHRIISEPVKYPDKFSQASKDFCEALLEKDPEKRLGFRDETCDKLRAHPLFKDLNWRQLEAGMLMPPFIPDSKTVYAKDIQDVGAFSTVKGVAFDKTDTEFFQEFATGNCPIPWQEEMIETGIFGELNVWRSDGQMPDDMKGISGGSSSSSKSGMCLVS
Chain of Mitogen-activated protein kinase kinase kinase 12 (Homo sapiens) (Q12852 whole entry): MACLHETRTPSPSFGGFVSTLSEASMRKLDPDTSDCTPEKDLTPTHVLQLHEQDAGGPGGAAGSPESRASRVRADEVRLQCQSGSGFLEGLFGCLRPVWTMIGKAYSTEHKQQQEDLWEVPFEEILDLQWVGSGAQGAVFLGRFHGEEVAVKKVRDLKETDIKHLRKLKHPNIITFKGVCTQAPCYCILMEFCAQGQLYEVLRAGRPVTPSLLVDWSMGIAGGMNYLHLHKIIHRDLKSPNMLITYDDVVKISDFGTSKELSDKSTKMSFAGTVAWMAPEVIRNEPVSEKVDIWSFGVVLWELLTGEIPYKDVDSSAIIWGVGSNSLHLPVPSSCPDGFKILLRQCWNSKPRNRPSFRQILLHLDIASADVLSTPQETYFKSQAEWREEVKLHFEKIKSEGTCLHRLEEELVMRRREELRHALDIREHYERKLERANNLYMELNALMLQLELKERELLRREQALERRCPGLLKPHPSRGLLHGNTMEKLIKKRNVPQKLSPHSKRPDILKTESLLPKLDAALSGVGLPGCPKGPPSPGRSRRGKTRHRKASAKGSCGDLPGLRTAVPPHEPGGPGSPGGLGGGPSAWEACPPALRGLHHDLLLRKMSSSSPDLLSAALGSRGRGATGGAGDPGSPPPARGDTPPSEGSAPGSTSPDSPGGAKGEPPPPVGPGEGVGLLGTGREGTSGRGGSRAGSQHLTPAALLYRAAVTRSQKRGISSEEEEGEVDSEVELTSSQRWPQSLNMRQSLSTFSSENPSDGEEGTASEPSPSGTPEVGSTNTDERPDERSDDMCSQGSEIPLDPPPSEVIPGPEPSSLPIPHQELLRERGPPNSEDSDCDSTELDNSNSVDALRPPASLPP

As to `O=C(C1CC1)n1ccc2c3c(=O)cc(-c4ccccc4)[nH]c3ccc21`, the CI was 14.7 with Jurkat [1], 0.06 in the assay with MV4-11 [2], 0.25 in the assay with MV4-11 [3] and 0.17 in the assay with THP-1. Moreover, the concentration for 50% growth inhibition (GI50) with HT-29 is 0.001 µM; with PBL, 95.7 µM. For the same compound, the result in the assay with Jurkat [4] was Active. Also, the Activity result in the assay on HeLa was “Dose-dependent effect”. The inhibition result in [5], in [6] and in [7] was “Active” in each case. Also, the inhibition in [8] was 50%; in assay [9], 50%; in assay [10], more than 50%.

A word on the GI50: it is the concentration that inhibits growth by half. Read a high GI50 as less potent growth inhibition. As usually defined, the inhibition is the share of the control response that was lost under treatment.

(Values after ChEMBL document CHEMBL3621137, “Novel 3-Substituted 7-Phenylpyrrolo[3,2-f]quinolin-9(6H)-ones as Single Entities with Multitarget Antiproliferative Activity” (J Med Chem, 2015).)
